Screens as filed in PubChem BioAssay.
CHRM5 PAM – CHRM5 positive allosteric modulation | P08912 | CHO-K1 hM5, Fluo-8 calcium, ACh EC20 PAM; 0% = ACh EC20, 100% = ACh EC100 | activation, % at 3 µM | 0.3% of 360,000 active | AID 624038;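 active means activation above the run cutoff, the mean activation of all test compounds plus 3 SD, cut at about 18% in these data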
Target sequence (P08912 whole entry, looked up): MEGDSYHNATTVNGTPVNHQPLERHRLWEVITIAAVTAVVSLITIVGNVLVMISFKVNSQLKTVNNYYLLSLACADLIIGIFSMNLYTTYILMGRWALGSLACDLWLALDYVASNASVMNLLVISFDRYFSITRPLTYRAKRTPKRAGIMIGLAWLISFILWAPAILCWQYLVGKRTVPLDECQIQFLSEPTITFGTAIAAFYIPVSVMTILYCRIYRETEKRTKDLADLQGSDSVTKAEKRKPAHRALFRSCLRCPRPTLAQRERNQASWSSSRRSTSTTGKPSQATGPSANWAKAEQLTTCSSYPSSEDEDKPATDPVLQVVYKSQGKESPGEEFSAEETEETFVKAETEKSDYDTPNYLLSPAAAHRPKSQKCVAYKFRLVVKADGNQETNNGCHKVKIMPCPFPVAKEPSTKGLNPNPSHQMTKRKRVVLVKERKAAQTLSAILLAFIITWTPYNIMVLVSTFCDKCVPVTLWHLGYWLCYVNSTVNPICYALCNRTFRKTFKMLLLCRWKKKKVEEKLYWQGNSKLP
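Test system: CHO-K1 hM5 cells / Doses: single-point, 3 µM nominal / Times: Post-acetylcholine fluorescence recording 140 s / Technique: Fluo-8 calcium fluorescence / Measure: Max/basal fluorescence ratio as % of EC20–EC100 ACh window / Benchmarks: low control EC20 acetylcholine (0%), high control EC100 acetylcholine (100%) / Replicates: one well per compound, no replicates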
M4 ag – CHRM4 agonism in calcium assay | P08173 | CHO-K1 hM4/Gqi5, Fluo-8 calcium fluorescence; vehicle 0%, full acetylcholine response 100% | activation, % at 3 µM | 0.14% of 360,000 active;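 active means activation above the run mean over all test wells plus 3 SD, cut at about 32% in these data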;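 further: peak over basal fluorescence ratio per well then scaled between controls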
M4 antag – blocks acetylcholine activation of human M4 receptor | inhibition, % at 3 µM | 0.73% of 360,000 active | AID 624125 | CHO-hM4 cells, ACh EC80, Fluo-8 calcium fluorescence | P08173;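 active means inhibition above its plate's cutoff, the mean inhibition of sample wells plus 3 SD, cut at about 27% in these data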
M4 PAM – potentiates acetylcholine response at human M4 receptor; CHO-K1 hM4/Gqi5, Fluo-8 calcium fluorescence, ACh EC20; 0% = ACh EC20, 100% = maximal ACh; activation, % at 3 µM; P08173; 0.4% of 360,000 active; AID 624126;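 active means activation above its plate's cutoff, the mean activation of sample wells plus 3 SD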
M5 ag – CHRM5 agonism in calcium assay; 0.19% of 360,000 active; AID 624037; CHO-K1 hM5 cells, Fluo-8 calcium fluorescence; 0% DMSO wells, 100% maximal acetylcholine response; activation, % at 3 µM; P08912;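 active means activation above the run's mean over test compounds plus 3 SD, cut at about 23% in these data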;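 further: signal is peak over basal fluorescence ratio across the kinetic read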
CHRM5 antagonist – blocks acetylcholine activation of human M5 receptor; P08912; CHO-hM5 cells, Fluo-8 calcium fluorescence, ACh EC80; inhibition, % at 3 µM; 0.59% of 360,000 active; AID 624040;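 active means inhibition above a per-plate cutoff, the mean of that plate's test compounds plus 3 SD, cut at about 27% in these data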
A number is an active result; - = inactive. Compounds with a hit are over-represented: about 1.8% of the library has one in this group of screens.

SMILES | CHRM5 PAM | M4 ag | M4 antag | M4 PAM | M5 ag | CHRM5 antagonist
c1ccc(OCc2noc(CN3CC[C@@H]4CCCC[C@H]4C3)n2)cc1 | 22 | - | - | - | - | -
N#Cc1c2c(c(-n3cnc4ccccc43)n3c1nc1ccccc13)CCC2 | 47 | - | - | - | - | 31
c1ccc(-c2nn3nnnc3c3ccccc23)cc1 | - | - | - | - | - | -
CN1CCC(C2(O)c3ccccc3CCc3ccccc32)CC1 | - | - | 52 | - | - | 37
Nc1cc([N+](=O)[O-])ccc1Nc1ccc(O)cc1 | - | - | - | - | - | 32
CC(=O)N1c2ccc(S(=O)(=O)NCC3CCC(C(=O)NC4CCCCC4C)CC3)cc2CC1C (stereo not given) | - | - | - | - | - | -
Cc1cccc(N2C(=O)N3[C@H](c4ccc(Cl)cc4)[C@@H]4C(=O)N(C5CCCCC5)C(=O)[C@@H]4[C@]3(Cc3ccc(Cl)cc3)C2=O)c1 | 19.0 | - | - | - | - | -
COc1ccc(Cl)cc1NC(=O)C1CCN(C(=O)Nc2ccccc2)CC1 | - | - | - | - | - | -
COC(=O)c1cc(Sc2cccc(Cl)c2Cl)ccn1 | 21 | - | - | - | - | -
Cc1noc(C(=O)Nc2ccc(F)c(Cl)c2)c1Cl | - | - | 95 | - | - | -
OC1(CC#CCN2CCCCC2)c2ccccc2-c2ccccc21 | - | - | - | - | - | -
C[C@H]1CN(C2CCCCC2)C(=O)[C@@H]1CC(=O)Nc1ccccc1 | - | - | - | - | - | -
O=C(NCc1cccnc1)c1cccc(S(=O)(=O)N2CCCC2)c1 | - | - | - | - | - | -
Cc1nn(CC(=O)NCc2ccccc2)c(C)c1[N+](=O)[O-] | - | - | - | - | - | -
CCC(CO)NCC#Cc1ccccc1 (stereo not given) | - | - | 40 | - | - | -
COc1cc2c(cc1OC)CN(C(=O)CNS(=O)(=O)c1ccc(C)c(C)c1)CC2 | 23 | - | - | 30 | - | -
CCOC(=O)c1cc(N2CCCCC2)nc2ccccc12 | - | - | - | - | - | 27.6
Cc1ccc(-c2nnc(N3CCOCC3)c3ccccc23)cc1S(N)(=O)=O | 18.6 | - | - | - | - | -
CCn1ccnc1CN(C)Cc1c(C(=O)N2CCCCCCC2)nc2ccc(Cl)cn12 | - | - | - | - | - | -
O=C(NCCN1CCOCC1)c1ccc2c(c1)N(Cc1ccc(Cl)cc1)C(=O)CS2 | - | - | - | - | - | -
O=C(COC(=O)COc1ccccc1)Nc1ccc(Br)cc1F | - | - | - | 14 | - | -
O=C(CSCc1cc(=O)n2ccsc2n1)Nc1ccccc1 | - | - | - | - | - | -
COc1ccc(C(C)(O)c2nc(-c3cccc(C(F)(F)F)c3)cs2)cc1 (stereo not given) | - | - | - | - | - | -
OC[C@@H]1CN(Cc2ccc(F)cc2)C[C@H](n2cnc3c(Nc4ccccc4)ncnc32)O1 | - | - | - | - | - | -
Fc1ccccc1CNc1ncnc2sccc12 | - | - | - | - | - | -
SMILES | CHRM5 PAM | M4 ag | M4 antag | M4 PAM | M5 ag | CHRM5 antagonist
O=C(CSc1nc2ccccc2c(=O)n1Cc1ccco1)N1CCCCCC1 | - | - | - | - | - | -
Brc1ccc(-c2c[n+]3c(n2-c2ccccc2)SCC3)cc1 | - | - | 54 | - | - | -
COc1ccc(S(=O)(=O)N2CCOCC2)cc1C(=O)N1CCCC1 | - | - | - | - | - | -
COCCNc1nnc(SCC(=O)NNC(=O)c2ccccc2)s1 | - | - | - | 18.8 | - | -
COc1ccc(C2=NOC(C(=O)N3CCOCC3)C2)cc1OC (stereo not given) | - | - | - | - | - | -
Cc1[nH]c2ccccc2c1/C=N/NC(=O)c1cc(-c2ccccc2)n[nH]1 | - | - | - | - | - | -
CC(=O)Nc1cccc(OC(=O)N2CCOCC2)c1 | - | - | - | 27.1 | - | -
COc1ccc(OC)c2[nH]c(=O)c(CCNC(=O)c3ccc(S(=O)(=O)N(C)C)cc3)cc12 | - | - | - | 28 | - | -
CC(=O)Nc1csc2ccccc12 | - | - | - | - | - | -
O=P(NCc1ccccc1)(OCc1ccccc1)OCc1ccccc1 | - | - | - | - | - | -
COc1ccc(NC(=O)C2(N(C(=O)Cn3nnnc3N)c3ccc(OC)cc3)CCCCC2)cc1 | - | - | - | - | - | -
CC(=O)OC1c2ccccc2C(=O)N1Cc1ccccc1Cl (stereo not given) | - | - | 34.2 | - | - | -
Fc1ccccc1CNC(=S)Nc1cccc(C(F)(F)F)c1 | - | - | - | - | - | 27
COc1ccc(-c2ccc(CN3C(C)C(=O)N(Cc4cn(Cc5ccco5)nn4)CCS3(=O)=O)cc2)cc1 (stereo not given) | - | - | - | - | - | -
CCOc1ccc(NS(=O)(=O)c2ccc(C(=O)NCC(c3cccs3)N3CCOCC3)cc2)cc1 (stereo not given) | - | 38.6 | - | - | 49.9 | -
CCOC(=O)/C=c1\s/c(=C\c2ccc(C(F)(F)F)cc2)c(=O)n1CC(=O)NCc1ccco1 | - | - | - | - | - | -
Cc1cc(C)c(CN2CCN(C(=O)Cn3ccc(N)nc3=O)CC2)c(C)c1 | - | - | - | - | - | -
CC(=O)c1ccc(N2CCC(c3cc(-c4ccc(Cl)cc4Cl)n[nH]3)CC2)c([N+](=O)[O-])c1 | - | - | 34 | - | - | -
CC(C)NC(=O)C1(C)CCCCN1Cc1ccc(OCc2ccccc2)cc1 (stereo not given) | - | - | - | - | - | -
COc1cc(Cl)ccc1NC(=S)N(CCN1CCOCC1)C1CCN(C(C)=O)CC1 | - | - | 61.4 | - | - | -
